The source made the active and inactive calls. The rule behind the calls is not given here.
Legend:
[1] = Inhibition of rat serum BuChE at 50 uM using butyrylthiocholine iodide as substrate incubated for 15 mins by Ellman's method relative to control; conditions: 0.25 h
How it was run: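 Ellman method with 25% rat serum as BuChE source, butyrylthiocholine iodide 1 mmol/L, phosphate buffer pH 7.4, absorbance at 405 nm. Compounds tested at 50 µM. […] Triplicate wells.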

[2] = Inhibition of Cu2+-mediated aggregation of amyloid beta (1-42) (unknown origin) at 25 uM after 24 hrs by thioflavin T fluorescence-based fluorimetric method relative to control; type: functional
How it was run: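 HFIP-pretreated Aβ1-42 (25 µM) was incubated with Cu2+ (25 µM), with or without compound (25 µM final), in 20 mM HEPES/150 mM NaCl pH 6.6 at 37 °C for 24 h. 5 µM ThT in 50 mM glycine-NaOH pH 8.5 was then added. Fluorescence was read at ex 446/em 490 nm. Percent inhibition was taken versus no-inhibitor control after background subtraction, in triplicate.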

[3] = Antioxidant activity assessed as trolox equivalents of AAPH radical scavenging activity at 5 uM preincubated for 15 mins followed by AAPH addition measured every 60 sec for 90 mins by ORAC-FL assay; type: functional
How it was run: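 Peroxyl radicals generated by AAPH (12 mM final) at 37 °C in phosphate buffer pH 7.4 with fluorescein (150 nM final). Sample and fluorescein were preincubated 15 min before AAPH addition. Fluorescence (ex 485/em 535 nm) was read every 60 s for 90 min.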

[4] = molecular target: T1, Amine oxidase [flavin-containing] B (Homo sapiens, UniProt P27338); assay: Potency index, ratio of rasagiline IC50 to compound IC50 for recombinant human MAO-B expressed in baculovirus infected High 5 insect cells
T1 sequence (P27338 whole entry): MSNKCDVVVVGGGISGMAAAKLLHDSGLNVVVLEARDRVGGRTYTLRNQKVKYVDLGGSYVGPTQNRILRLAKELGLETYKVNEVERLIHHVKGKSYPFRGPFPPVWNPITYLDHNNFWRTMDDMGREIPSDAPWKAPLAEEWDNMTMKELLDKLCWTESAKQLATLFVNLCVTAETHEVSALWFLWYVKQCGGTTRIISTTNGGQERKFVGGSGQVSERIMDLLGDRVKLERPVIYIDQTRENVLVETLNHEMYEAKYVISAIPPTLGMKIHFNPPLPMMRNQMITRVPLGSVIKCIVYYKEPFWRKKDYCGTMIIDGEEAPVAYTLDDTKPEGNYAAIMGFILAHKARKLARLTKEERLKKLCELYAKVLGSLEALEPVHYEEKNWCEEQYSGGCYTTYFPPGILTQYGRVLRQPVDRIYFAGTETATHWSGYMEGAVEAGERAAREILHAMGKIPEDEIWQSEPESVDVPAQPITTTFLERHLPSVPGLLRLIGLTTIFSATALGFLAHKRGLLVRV

[5] = molecular target: Acetylcholinesterase (Electrophorus electricus) (UniProt O42275); assay: Mixed-type inhibition of electric eel AChE at 2.5 to 10 uM using varying levels of acetylthiocholine iodide as substrate preincubated for 15 mins followed by substrate addition by Lineweaver-Burk plot analysis
How it was run: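 Kinetics with EeAChE in 0.1 M phosphate pH 8.0 with DTNB. Three inhibitor concentrations preincubated with enzyme 15 min at 37 °C, then acetylthiocholine added at 0.1–0.4 mM. Read at 412 nm. Weighted least-squares Lineweaver–Burk plots; slopes replotted against inhibitor concentration. No-inhibitor controls run in parallel.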

[6] = Metal chelating activity assessed as compound-Cu2+ complex formation by measuring shift in maximum absorption wavelength at 37.5 uM after 30 mins by UV-vis spectrophotometric method; type: physicochemical; conditions: 0.5 h
How it was run: (§1)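 Difference UV-vis spectra (200-600 nm) of compound and metal salt (CuCl2 or AlCl3), each 37.5 µM final, after 30 min at room temperature. Spectra of metal alone and compound alone were subtracted from the mixture spectrum.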

[7] = molecular target: T2, Amine oxidase [flavin-containing] A (Homo sapiens, UniProt P21397); assay: Inhibition of recombinant human MAO-A expressed in baculovirus infected High 5 insect cells at 10 uM using kynuramine as substrate incubated for 30 mins by spectrofluorometric method relative to control; conditions: 0.5 h
T2 sequence (P21397 whole entry): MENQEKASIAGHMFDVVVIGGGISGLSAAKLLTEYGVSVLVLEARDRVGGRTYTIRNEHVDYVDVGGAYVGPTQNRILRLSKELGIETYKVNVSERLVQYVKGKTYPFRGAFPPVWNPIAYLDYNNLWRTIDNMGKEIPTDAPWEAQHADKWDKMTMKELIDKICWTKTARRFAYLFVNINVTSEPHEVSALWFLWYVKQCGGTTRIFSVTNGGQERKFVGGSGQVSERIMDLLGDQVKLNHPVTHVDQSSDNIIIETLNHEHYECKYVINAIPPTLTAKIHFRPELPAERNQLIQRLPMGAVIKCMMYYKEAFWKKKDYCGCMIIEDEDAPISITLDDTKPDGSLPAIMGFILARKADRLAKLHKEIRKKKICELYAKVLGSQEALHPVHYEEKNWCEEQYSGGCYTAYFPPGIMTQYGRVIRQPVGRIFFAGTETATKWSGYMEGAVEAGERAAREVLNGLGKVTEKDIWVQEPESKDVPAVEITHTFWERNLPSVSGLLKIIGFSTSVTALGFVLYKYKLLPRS
How it was run: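 Recombinant human MAO-A or MAO-B (7.5 µg/mL) with kynuramine substrate in 100 mM potassium phosphate pH 7.4 (KCl-isotonic), <4% DMSO, 30 min at 37 °C. Stopped with 2 N NaOH. 4-Hydroxyquinoline was measured fluorometrically (ex 310/em 400 nm) against a calibration curve. Single-point inhibition at 10 µM. IC50 from six-concentration sigmoidal curves, triplicate. SI = IC50(MAO-A)/IC50(MAO-B).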

[8] = Metal chelating activity assessed as mole fraction of compound required to show 1:1 stoichiometry for Cu2+-compound complex at 37.5 uM after 30 mins by UV-vis spectrophotometric method; type: physicochemical; conditions: 0.5 h
How it was run: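 Molar ratio method: a methanol solution of compound (37.5 µM final) was titrated with CuCl2 (3.75-150 µM final). Absorbance at 474 nm was taken after subtracting CuCl2 and compound spectra and plotted against the compound mole fraction. The intersection of the linear segments gave the stoichiometry.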

[9] = molecular target: T1, Amine oxidase [flavin-containing] B; assay: Inhibition of recombinant human MAO-B expressed in baculovirus infected High 5 insect cells using kynuramine as substrate incubated for 30 mins by spectrofluorometric method; type: cell-based
[10] = Metal chelating activity assessed as compound-Al3+ complex formation by measuring shift in maximum absorption wavelength at 37.5 uM after 30 mins by UV-vis spectrophotometric method; type: physicochemical; conditions: 0.5 h; how it was run: as §1
[11] = molecular target: T1, Amine oxidase [flavin-containing] B; assay: Potency index, ratio of iproniazid IC50 to compound IC50 for recombinant human MAO-B expressed in baculovirus infected High 5 insect cells
[12] = molecular target: Amyloid-beta precursor protein (Homo sapiens) (UniProt P05067); assay: Inhibition of self-induced aggregation of amyloid beta (1-42) (unknown origin) at 25 uM after 24 hrs by thioflavin T fluorescence-based fluorimetric method relative to control
How it was run: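 Aβ1-42 was pretreated in HFIP, dried and stocked in DMSO. Aβ1-42 (25 µM final) was incubated with compound (25 µM final) in 50 mM phosphate buffer pH 7.4 at 37 °C for 24 h. 5 µM ThT in 50 mM glycine-NaOH pH 8.5 was then added. Fluorescence was read at ex 446/em 490 nm. Inhibition = (1−IFi/IFc)×100 after background subtraction, in triplicate.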

[13] = Permeability of compound at 100 ug/ml after 18 hrs by PAMPA; type: ADME; conditions: read-out: permeability
Acetylcholinesterase = Acetylcholinesterase (Electrophorus electricus, UniProt O42275); assay: Inhibition of electric eel AChE using acetylthiocholine iodide as substrate incubated for 15 mins by Ellman's method
How it was run: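 Ellman spectrophotometric assay: electric eel AChE 0.05 U/mL final, acetylthiocholine iodide 1 mmol/L, phosphate buffer pH 8.0, range of compound concentrations.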

Sequence of Amyloid-beta precursor protein (Homo sapiens) (P05067 whole entry): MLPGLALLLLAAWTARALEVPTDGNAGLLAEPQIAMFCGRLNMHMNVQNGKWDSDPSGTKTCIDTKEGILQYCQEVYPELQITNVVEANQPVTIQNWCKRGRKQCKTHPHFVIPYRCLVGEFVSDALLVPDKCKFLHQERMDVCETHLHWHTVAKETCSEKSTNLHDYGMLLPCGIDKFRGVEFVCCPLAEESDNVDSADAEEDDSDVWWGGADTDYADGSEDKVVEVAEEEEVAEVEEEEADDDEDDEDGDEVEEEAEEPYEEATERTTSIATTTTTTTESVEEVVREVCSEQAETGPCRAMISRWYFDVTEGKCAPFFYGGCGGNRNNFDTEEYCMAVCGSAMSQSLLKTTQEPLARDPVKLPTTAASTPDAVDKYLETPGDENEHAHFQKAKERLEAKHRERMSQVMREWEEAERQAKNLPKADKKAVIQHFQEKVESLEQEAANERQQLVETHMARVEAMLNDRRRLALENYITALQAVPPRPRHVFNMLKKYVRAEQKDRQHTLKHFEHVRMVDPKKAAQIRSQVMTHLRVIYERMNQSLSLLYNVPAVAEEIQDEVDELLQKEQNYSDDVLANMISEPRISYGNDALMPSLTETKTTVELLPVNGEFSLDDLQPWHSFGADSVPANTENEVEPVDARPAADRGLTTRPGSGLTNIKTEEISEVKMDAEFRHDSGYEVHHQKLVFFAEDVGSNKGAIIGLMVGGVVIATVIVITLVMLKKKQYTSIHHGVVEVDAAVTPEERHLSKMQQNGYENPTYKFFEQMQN
Sequence of Acetylcholinesterase (Electrophorus electricus) (O42275 24-633 limits assumed): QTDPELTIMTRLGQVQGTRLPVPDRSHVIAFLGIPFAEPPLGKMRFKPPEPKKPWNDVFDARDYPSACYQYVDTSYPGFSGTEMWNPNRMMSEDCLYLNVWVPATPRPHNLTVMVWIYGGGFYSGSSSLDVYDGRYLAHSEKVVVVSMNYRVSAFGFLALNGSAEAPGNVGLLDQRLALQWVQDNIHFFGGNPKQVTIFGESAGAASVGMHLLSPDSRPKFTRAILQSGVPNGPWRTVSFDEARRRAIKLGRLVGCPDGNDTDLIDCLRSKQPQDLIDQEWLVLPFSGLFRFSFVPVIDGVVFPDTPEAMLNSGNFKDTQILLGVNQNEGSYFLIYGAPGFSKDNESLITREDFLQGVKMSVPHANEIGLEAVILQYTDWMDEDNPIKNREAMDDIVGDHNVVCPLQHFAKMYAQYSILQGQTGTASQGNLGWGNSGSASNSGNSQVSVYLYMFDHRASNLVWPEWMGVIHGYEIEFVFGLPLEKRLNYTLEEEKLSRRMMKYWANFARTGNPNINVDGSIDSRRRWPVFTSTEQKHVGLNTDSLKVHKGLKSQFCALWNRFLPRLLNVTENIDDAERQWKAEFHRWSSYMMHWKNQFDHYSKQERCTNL
Sequence of Acetylcholinesterase (O42275 whole entry): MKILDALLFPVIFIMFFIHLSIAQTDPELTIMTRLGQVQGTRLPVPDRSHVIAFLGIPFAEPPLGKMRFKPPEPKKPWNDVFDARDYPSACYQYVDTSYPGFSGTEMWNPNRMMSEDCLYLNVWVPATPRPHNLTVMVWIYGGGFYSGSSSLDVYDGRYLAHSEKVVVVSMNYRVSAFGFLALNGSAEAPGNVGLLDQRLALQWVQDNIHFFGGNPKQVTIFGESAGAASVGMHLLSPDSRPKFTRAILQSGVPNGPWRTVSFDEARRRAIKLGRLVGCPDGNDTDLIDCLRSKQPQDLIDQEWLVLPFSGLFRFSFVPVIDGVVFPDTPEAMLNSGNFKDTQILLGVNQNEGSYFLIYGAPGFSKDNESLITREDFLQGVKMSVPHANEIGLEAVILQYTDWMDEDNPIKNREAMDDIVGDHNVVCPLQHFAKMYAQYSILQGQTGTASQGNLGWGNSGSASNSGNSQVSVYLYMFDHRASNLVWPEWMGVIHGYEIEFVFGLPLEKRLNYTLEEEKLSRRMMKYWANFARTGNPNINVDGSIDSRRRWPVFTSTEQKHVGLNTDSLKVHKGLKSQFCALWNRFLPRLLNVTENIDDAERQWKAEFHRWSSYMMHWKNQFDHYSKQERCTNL

With `CN(C)c1ccc(/C=C/C(=O)c2ccc(OC(=O)N3CCCC3)cc2O)cc1` the “inhibition (INH)” value [1] was < 10%, the inhibition [2] was 79.7% and the Activity [3] was 2.83 µMequiv/µM. For the same compound, the “Ratio IC50” value [4] was 2, the inhibition [5] was “Active” and the Activity [6] was “Active”. For the same compound, the inhibition at 10 µM [7] was 12.8%, the Activity [8] was 0.98 molar ratio and the IC50 [9] was 290 nM. For the same compound, the Activity [10] was “Active”, the “Ratio IC50” value [11] was > 26.7 and the inhibition [12] was 89.5%. For the same compound, the Papp at 18 h, 100 ug/ml [13] was 7.03 ×10⁻⁶ cm/s and the IC50 (Acetylcholinesterase) was 4910 nM.
